{"source": "ChEMBL document CHEMBL1140938", "about": "“Structural requirements for a lipoamino acid in modulating the anticonvulsant activities of systemically active galanin analogues” (J Med Chem, 2009)", "key": {"Galanin receptor type 1": {"target": "T1, Galanin receptor type 1 (Homo sapiens, UniProt P47211)", "T1 sequence (P47211 whole entry)": "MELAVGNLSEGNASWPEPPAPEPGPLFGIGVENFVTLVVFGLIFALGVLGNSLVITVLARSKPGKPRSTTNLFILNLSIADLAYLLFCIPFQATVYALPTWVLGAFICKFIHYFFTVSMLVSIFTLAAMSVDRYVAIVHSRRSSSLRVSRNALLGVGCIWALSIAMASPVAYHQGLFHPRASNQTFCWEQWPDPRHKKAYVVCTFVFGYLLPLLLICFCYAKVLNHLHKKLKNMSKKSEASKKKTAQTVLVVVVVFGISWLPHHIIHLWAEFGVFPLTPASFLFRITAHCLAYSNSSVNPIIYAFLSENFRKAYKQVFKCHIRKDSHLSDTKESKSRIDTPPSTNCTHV", "assay": "Displacement of europium labeled galanin from human recombinant GalR1 receptor by time-resolved fluorescence binding assay", "outline": "(§1)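 Competition binding on membranes from recombinant human GalR1 or GalR2 versus 2 nM europium-labeled galanin; 90 min incubation at room temperature, four washes (50 mM Tris-HCl pH 7.5, 5 mM MgCl2), enhancement solution 30 min at room temperature, time-resolved fluorescence read.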"}, "Galanin receptor type 2": {"target": "T2, Galanin receptor type 2 (Homo sapiens, UniProt O43603)", "T2 sequence (O43603 whole entry)": "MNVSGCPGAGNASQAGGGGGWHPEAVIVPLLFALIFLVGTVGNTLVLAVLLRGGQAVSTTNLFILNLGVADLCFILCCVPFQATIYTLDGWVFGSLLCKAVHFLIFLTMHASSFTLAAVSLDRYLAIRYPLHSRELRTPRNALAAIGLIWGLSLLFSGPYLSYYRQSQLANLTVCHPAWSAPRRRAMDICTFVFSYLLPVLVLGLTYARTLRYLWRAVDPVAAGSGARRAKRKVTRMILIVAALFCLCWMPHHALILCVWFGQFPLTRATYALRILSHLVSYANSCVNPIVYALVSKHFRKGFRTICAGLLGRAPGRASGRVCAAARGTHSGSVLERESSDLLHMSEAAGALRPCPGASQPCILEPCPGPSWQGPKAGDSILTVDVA", "assay": "Displacement of europium labeled galanin from human recombinant GalR2 receptor by time-resolved fluorescence binding assay", "outline": "as §1, with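 “read. Ki from nonlinear sigmoidal variable-slope fit, one-site reversible model, tracer Kd held at 4.3 nM.” for “read.”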"}, "[1]": {"assay": "Lipophilicity, log D by HPLC method", "type": "physicochemical", "outline": "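HPLC retention times were measured on a linear gradient of 20% to 100% buffer B (0.1% TFA in 90% aqueous acetonitrile; A was 0.1% TFA in water) over 40 min. Five analogs were calibrated by shake flask: 400 µg peptide in 1 mL PBS shaken with an equal volume of water-saturated octanol for 24 h, aqueous phase quantified by HPLC. LogD was calculated from the linear correlation with retention time.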"}}, "note": "pKi: −log10 of the molar value.", "data": [{"smiles": "CCCCCCCC(=O)NCCCC[C@H](NC(=O)[C@H](CCCCN)NC(=O)[C@H](CCCCN)NC(=O)[C@@H]1CCCN1C(=O)CNC(=O)[C@H](CC(C)C)NC(=O)[C@H](CC(C)C)NC(=O)[C@H](Cc1ccc(O)cc1)NC(=O)CNC(=O)[C@H](C)NC(=O)[C@H](CO)NC(=O)[C@H](CC(N)=O)NC(=O)[C@H](CC(C)C)NC(=O)[C@@H](NC(=O)[C@H](Cc1c[nH]c2ccccc12)NC(=O)CNC)[C@@H](C)O)C(=O)N[C@@H](CCCCN)C(N)=O", "values": [{"measurement": "pKi", "setting": "Galanin receptor type 1", "result": 9.15}, {"measurement": "pKi", "setting": "Galanin receptor type 2", "result": 7.83}]}, {"smiles": "CCCCCCCCCCCCCCCCCC(=O)NCCCC[C@H](NC(=O)[C@H](CCCCN)NC(=O)[C@H](CCCCN)NC(=O)[C@@H]1CCCN1C(=O)CNC(=O)[C@H](CC(C)C)NC(=O)[C@H](CC(C)C)NC(=O)[C@H](Cc1ccc(O)cc1)NC(=O)CNC(=O)[C@H](C)NC(=O)[C@H](CO)NC(=O)[C@H](CC(N)=O)NC(=O)[C@H](CC(C)C)NC(=O)[C@@H](NC(=O)[C@H](Cc1c[nH]c2ccccc12)OC(=O)CNC)[C@@H](C)O)C(=O)N[C@@H](CCCCN)C(N)=O", "values": [{"measurement": "logD", "setting": "[1]", "result": 1.35}]}, {"smiles": "CCCCCCCCCCCC(=O)NCCCC[C@H](NC(=O)[C@H](CCCCN)NC(=O)[C@H](CCCCN)NC(=O)[C@@H]1CCCN1C(=O)CNC(=O)[C@H](CC(C)C)NC(=O)[C@H](CC(C)C)NC(=O)[C@H](Cc1ccc(O)cc1)NC(=O)CNC(=O)[C@H](C)NC(=O)[C@H](CO)NC(=O)[C@H](CC(N)=O)NC(=O)[C@H](CC(C)C)NC(=O)[C@@H](NC(=O)[C@H](Cc1c[nH]c2ccccc12)NC(=O)CNC)[C@@H](C)O)C(=O)N[C@@H](CCCCN)C(N)=O", "values": [{"measurement": "pKi", "setting": "Galanin receptor type 1", "result": 8.85}, {"measurement": "pKi", "setting": "Galanin receptor type 2", "result": 7.79}]}, {"smiles": "CCCCCCCCCCCCCCCCCC(=O)NCCCC[C@H](NC(=O)[C@H](CCCCN)NC(=O)[C@H](CCCCN)NC(=O)[C@@H]1CCCN1C(=O)CNC(=O)[C@H](CC(C)C)NC(=O)[C@H](CC(C)C)NC(=O)[C@H](Cc1ccc(O)cc1)NC(=O)CNC(=O)[C@H](C)NC(=O)[C@H](CO)NC(=O)[C@H](CC(N)=O)NC(=O)[C@H](CC(C)C)NC(=O)[C@@H](NC(=O)[C@H](Cc1c[nH]c2ccccc12)NC(=O)CNC)[C@@H](C)O)C(=O)N[C@@H](CCCCN)C(N)=O", "values": [{"measurement": "pKi", "setting": "Galanin receptor type 1", "result": 8.40}, {"measurement": "pKi", "setting": "Galanin receptor type 2", "result": 7.82}]}, {"smiles": "CCCCCCCC(=O)NCCCC[C@H](NC(=O)[C@H](CCCCN)NC(=O)[C@H](CCCCN)NC(=O)[C@@H]1CCCN1C(=O)CNC(=O)[C@H](CC(C)C)NC(=O)[C@H](CC(C)C)NC(=O)[C@H](Cc1ccc(O)cc1)NC(=O)CNC(=O)[C@H](C)NC(=O)[C@H](CO)NC(=O)[C@H](CC(N)=O)NC(=O)[C@H](CC(C)C)NC(=O)[C@@H](NC(=O)[C@H](Cc1c[nH]c2ccccc12)OC(=O)CNC)[C@@H](C)O)C(=O)N[C@@H](CCCCN)C(N)=O", "values": [{"measurement": "logD", "setting": "[1]", "result": 0.78}]}, {"smiles": "CCCCCCCCCCCCCC(=O)NCCCC[C@H](NC(=O)[C@H](CCCCN)NC(=O)[C@H](CCCCN)NC(=O)[C@@H]1CCCN1C(=O)CNC(=O)[C@H](CC(C)C)NC(=O)[C@H](CC(C)C)NC(=O)[C@H](Cc1ccc(O)cc1)NC(=O)CNC(=O)[C@H](C)NC(=O)[C@H](CO)NC(=O)[C@H](CC(N)=O)NC(=O)[C@H](CC(C)C)NC(=O)[C@@H](NC(=O)[C@H](Cc1c[nH]c2ccccc12)NC(=O)CNC)[C@@H](C)O)C(=O)N[C@@H](CCCCN)C(N)=O", "values": [{"measurement": "pKi", "setting": "Galanin receptor type 1", "result": 8.59}, {"measurement": "pKi", "setting": "Galanin receptor type 2", "result": 7.74}]}, {"smiles": "CCCCCCCCCC(=O)NCCCC[C@H](NC(=O)[C@H](CCCCN)NC(=O)[C@H](CCCCN)NC(=O)[C@@H]1CCCN1C(=O)CNC(=O)[C@H](CC(C)C)NC(=O)[C@H](CC(C)C)NC(=O)[C@H](Cc1ccc(O)cc1)NC(=O)CNC(=O)[C@H](C)NC(=O)[C@H](CO)NC(=O)[C@H](CC(N)=O)NC(=O)[C@H](CC(C)C)NC(=O)[C@@H](NC(=O)[C@H](Cc1c[nH]c2ccccc12)NC(=O)CNC)[C@@H](C)O)C(=O)N[C@@H](CCCCN)C(N)=O", "values": [{"measurement": "pKi", "setting": "Galanin receptor type 1", "result": 8.89}, {"measurement": "pKi", "setting": "Galanin receptor type 2", "result": 7.84}]}, {"smiles": "CNCC(=O)N[C@@H](Cc1c[nH]c2ccccc12)C(=O)N[C@H](C(=O)N[C@@H](CC(C)C)C(=O)N[C@@H](CC(N)=O)C(=O)N[C@@H](CO)C(=O)N[C@@H](C)C(=O)NCC(=O)N[C@@H](Cc1ccc(O)cc1)C(=O)N[C@@H](CC(C)C)C(=O)N[C@@H](CC(C)C)C(=O)NCC(=O)N1CCC[C@H]1C(=O)N[C@@H](CCCCN)C(=O)N[C@@H](CCCCN)C(=O)N[C@@H](CCCCNC(=O)COCCOCCOCCOCCOC)C(=O)N[C@@H](CCCCN)C(N)=O)[C@@H](C)O", "values": [{"measurement": "pKi", "setting": "Galanin receptor type 1", "result": 9.30}, {"measurement": "pKi", "setting": "Galanin receptor type 2", "result": 7.69}]}]}
